Laboratory results published in ChEMBL document CHEMBL4038267, “Antiproliferative Activity of Natural Taiwaniaquinoids and Related Compounds” (J Nat Prod, 2017).

Columns and labels:
Assay type in all cases: functional, cell-based
MCF7 = assay: Antiproliferative activity against human MCF7 cells after 3 days by sulforhodamine B assay; conditions: MCF7, 72 h
Procedure, shortened: (§1)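 Cells from a university core cell-culture facility, grown in DMEM with 10% heat-inactivated FBS, penicillin-streptomycin and 2 mM L-glutamine at 37 °C, 5% CO2, 90% humidity. Seeded at 1 × 10^4 cells/cm2 in quadruplicate, treated after 24 h with increasing concentrations. Fixed in cold 10% TCA, stained with 0.4% sulforhodamine in 1% HOAc, solubilized in 10 mM Tris pH 10.5, OD 492 nm. IC50 by linear interpolation of semilog curves; mean ± SEM, four determinations.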

T84 = assay: Antiproliferative activity against human T84 cells after 3 days by sulforhodamine B assay; conditions: T84, 72 h; procedure, shortened: as §1
A549 = assay: Antiproliferative activity against human A549 cells after 3 days by sulforhodamine B assay; conditions: A549, 72 h; procedure, shortened: as §1

SMILES	IC50 (MCF7)	IC50 (A549)	IC50 (T84)
COC(=O)[C@]1(C)CCC[C@]2(C)C3=C(C(=O)C(C(C)C)=C(OC)C3=O)[C@H](CO)[C@@H]12	10 µM	22.9 µM	31.4 µM
C=C1C2=C(C(=O)C(OC)=C(C(C)C)C2=O)[C@@]2(C)CCCC(C)(C)C12O (some centres undefined)	12.6 µM	23.8 µM	24.9 µM
C=C1C2=C(C(=O)C(OC)=C(C(C)C)C2=O)[C@@]2(C)CCC[C@@](C)(C(=O)OC)[C@H]12	17 µM	19.7 µM	15.7 µM
CC(=O)OC[C@H]1c2c(O)c(C(C)C)cc(O)c2[C@@]2(C)CCCC(C)(C)[C@H]12	36.1 µM	19.4 µM	25 µM
CC(C)C1=CC(=O)C2=C(C=C3C(C)(C)CCC[C@@]32C)C1=O	7.1 µM	15 µM	8.6 µM
C=C1C2=C(C(=O)C(OC)=C(C(C)C)C2=O)[C@@]2(C)CCCC(C)(C)[C@H]12	12.4 µM	30.9 µM	32.3 µM
CC(C)C1=CC(=O)C2=C(C[C@H]3C(C)(C)CCC[C@]23C)C1=O	16.1 µM	30.3 µM	6 µM
C=C1C2=C(C(=O)C(Br)=C(C(C)C)C2=O)[C@@]2(C)CCCC(C)(C)C12O (some centres undefined)	1 µM	1.5 µM	5.2 µM
CC(C)C1=C(Br)C(=O)C2=C(C1=O)[C@H](CO)[C@H]1C(C)(C)CCC[C@]21C	2.1 µM	12.2 µM	6.7 µM
COC1=C(C(C)C)C(=O)C2=C(C1=O)[C@@]1(C)CCCC(C)(C)[C@@H]1C2 [TAIWANIAQUINONE G]	16.8 µM	30.5 µM	14.1 µM

Continued by falling IC50 (MCF7), values first:

IC50 (MCF7)	IC50 (A549)	SMILES	IC50 (T84)
39.9 µM	43.6 µM	CC(C)C1=C(O)C(=O)C2=C(C1=O)[C@H](CO)[C@H]1C(C)(C)CCC[C@]21C	35.3 µM
36.4 µM	27.2 µM	C=C1[C@H]2C(C)(C)CCC[C@]2(C)C2(O)C(=O)C(OC)=C(C(C)C)C(=O)C12O (some centres undefined)	36.3 µM
32.1 µM	8.6 µM	COC(=O)[C@]1(C)CCC[C@]2(C)C3=C(C(=O)C(C(C)C)=C(O)C3=O)[C@H](CO)[C@@H]12	23.2 µM
28.6 µM	25.1 µM	CC(C)C1=C(O)C(=O)C2=C(C1=O)[C@H](C=O)[C@H]1C(C)(C)CCC[C@]21C [TAIWANIQUINONE A]	30.9 µM
17.1 µM	19.2 µM	CC(C)C1=C(O)C(=O)[C@]23O[C@@]2(C1=O)[C@H](CO)[C@H]1C(C)(C)CCC[C@@]13C	17.1 µM
15.7 µM	12.5 µM	CC(C)C1=CC(=O)C2=C(C1=O)[C@H](CO)[C@H]1C(C)(C)CCC[C@]21C	18 µM
15.4 µM	10.1 µM	COC1=C(C(C)C)C(=O)C2=C(C1=O)[C@@]1(C)CCCC(C)(C)[C@@H]1[C@H]2C=O [TAIWANIAQUINONE]	11.9 µM
13.6 µM	21.1 µM	CC(=O)OC[C@H]1C2=C(C(=O)C=C(C(C)C)C2=O)[C@@]2(C)CCCC(C)(C)[C@H]12	28.8 µM
11.4 µM	12.1 µM	COC(=O)[C@]1(C)CCC[C@]2(C)C3=C(C(=O)C(C(C)C)=C(OC)C3=O)[C@H](C=O)[C@@H]12	12.8 µM
4 µM	29.7 µM	CC(=O)OC[C@H]1C2=C(C(=O)C(Br)=C(C(C)C)C2=O)[C@@]2(C)CCCC(C)(C)[C@H]12	29.5 µM
3.2 µM	22.1 µM	CC(C)C1=C(Br)C(=O)C2=C(C=C3C(C)(C)CCC[C@@]32C)C1=O	6.2 µM
2.4 µM	2.4 µM	COC(=O)[C@]1(C)CCC[C@]2(C)C3=C(C(=O)C(C(C)C)=C(Br)C3=O)[C@H](COC(C)=O)[C@@H]12	2.9 µM
2.2 µM	11.8 µM	CC(C)C1=C(Br)C(=O)C2=C(C[C@H]3C(C)(C)CCC[C@]23C)C1=O	3.2 µM
1.8 µM	1.1 µM	CC(=O)OC[C@H]1C2=C(C(=O)C(Br)=C(C(C)C)C2=O)[C@@]2(C)CCC[C@@](C)(COC(C)=O)[C@H]12	1.6 µM
1.3 µM	–	C=C1C2=C(C(=O)C(Br)=C(C(C)C)C2=O)[C@@]2(C)CCCC(C)(C)[C@H]12	9.6 µM
